Laboratory results reported in ChEMBL document CHEMBL4689842, “EUbOPEN Chemogenomics Library wave 1” (2021).

System: Fibroblast
Test: Multiplex assay against human fibroblast
Type: toxicity, cell-based
How it was run: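 Cells were classed with CellPathfinder machine-learning gating, first as Hoechst high-intensity objects or normal cells, then (normal cells) as healthy, pyknosed or fragmented nuclei, and finally (pyknosed cells) as mitotic or apoptotic. Staining of live cells at seeding used Hoechst33342, BioTracker Green Microtubule Cytoskeleton Dye, MitoTracker Red and Annexin V Alexa Fluor 680, with imaging on a CQ1 microscope at 37°C and 5% CO2 after compound addition. Tubulin, mitochondrial-mass and membrane-permeability phenotypes are per cents of healthy-nucleus cells.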

[1] = 12 h, 1 µM, compound concentration 1 uM, replicate 1
[2] = 12 h, 1 µM, compound concentration 1 uM, replicate 2
[3] = 12 h, 10 µM, compound concentration 10 uM, replicate 1
[4] = 12 h, 10 µM, compound concentration 10 uM, replicate 2
[5] = 24 h, 1 µM, compound concentration 1 uM, replicate 1
[6] = 24 h, 1 µM, compound concentration 1 uM, replicate 2
[7] = 24 h, 10 µM, compound concentration 10 uM, replicate 1
[8] = 24 h, 10 µM, compound concentration 10 uM, replicate 2
[9] = 48 h, 1 µM, compound concentration 1 uM, replicate 1
[10] = 48 h, 1 µM, compound concentration 1 uM, replicate 2
[11] = 48 h, 10 µM, compound concentration 10 uM, replicate 1
[12] = 48 h, 10 µM, compound concentration 10 uM, replicate 2

In the case of `S=C(NCCCc1c[nH]cn1)NCCCN(Cc1ccc(Cl)c(Cl)c1)c1ccc(Br)cn1`, the “Population Apoptotic (%)” value [1] is reported as 52%, the “Population Fragmented Nuclei (%)” value [1] is reported as 28% and the “Population Healthy Nuclei (%)” value [1] is reported as 42%. The “Population Hoechst High Intensity Objects (%)” value [1] was 13%, the “Population Membrane Permeable-Phenotype (%)” value [1] was 28% and the “Population Mitochondria Different-Phenotype (%)” value [1] was 11%. The “Population Mitotic Cells (%)” value [1] was 47%, the “Population Normal (%)” value [1] was 86% and the “Population Pyknosed Nuclei (%)” value [1] was 28%. For the same compound, the “Population Tubulin-Different-Phenotype (%)” value [1] was 55%, the “Total Cell Count” value [1] was 140 and the “Population Apoptotic (%)” value [2] was 0%. For the same compound, the “Population Fragmented Nuclei (%)” value [2] was 17%, the “Population Healthy Nuclei (%)” value [2] was 82% and the “Population Hoechst High Intensity Objects (%)” value [2] was 15%. The “Population Membrane Permeable-Phenotype (%)” value [2] was 8%, the “Population Mitochondria Different-Phenotype (%)” value [2] was 8% and the “Population Mitotic Cells (%)” value [2] was 0%. The “Population Normal (%)” value [2] was 84%, the “Population Pyknosed Nuclei (%)” value [2] was 0% and the “Population Tubulin-Different-Phenotype (%)” value [2] was 4%. For the same compound, the “Total Cell Count” value [2] was 79, the “Population Apoptotic (%)” value [3] was 46% and the “Population Fragmented Nuclei (%)” value [3] was 18%. For the same compound, the “Population Healthy Nuclei (%)” value [3] was 8%, the “Population Hoechst High Intensity Objects (%)” value [3] was 20% and the “Population Membrane Permeable-Phenotype (%)” value [3] was 66%. The “Population Mitochondria Different-Phenotype (%)” value [3] was 11%, the “Population Mitotic Cells (%)” value [3] was 53% and the “Population Normal (%)” value [3] was 79%. For the same compound, the “Population Pyknosed Nuclei (%)” value [3] was 72%, the “Population Tubulin-Different-Phenotype (%)” value [3] was 88% and the “Total Cell Count” value [3] was 133. The “Population Apoptotic (%)” value [4] was 93%, the “Population Fragmented Nuclei (%)” value [4] was 25% and the “Population Healthy Nuclei (%)” value [4] was 2%. For the same compound, the “Population Hoechst High Intensity Objects (%)” value [4] was 11%, the “Population Membrane Permeable-Phenotype (%)” value [4] was 100% and the “Population Mitochondria Different-Phenotype (%)” value [4] was 100%. The “Population Mitotic Cells (%)” value [4] was 6%, the “Population Normal (%)” value [4] was 88% and the “Population Tubulin-Different-Phenotype (%)” value [4] was 100%. The “Total Cell Count” value [4] was 33, the “Population Apoptotic (%)” value [5] was 66% and the “Population Fragmented Nuclei (%)” value [5] was 32%. For the same compound, the “Population Healthy Nuclei (%)” value [5] was 48%, the “Population Hoechst High Intensity Objects (%)” value [5] was 17% and the “Population Membrane Permeable-Phenotype (%)” value [5] was 19%. The “Population Mitochondria Different-Phenotype (%)” value [5] was 11%, the “Population Mitotic Cells (%)” value [5] was 33% and the “Population Normal (%)” value [5] was 82%. For the same compound, the “Population Pyknosed Nuclei (%)” value [5] was 18%, the “Population Tubulin-Different-Phenotype (%)” value [5] was 64% and the “Total Cell Count” value [5] was 154. The “Population Apoptotic (%)” value [6] was 0%, the “Population Fragmented Nuclei (%)” value [6] was 19% and the “Population Healthy Nuclei (%)” value [6] was 80%. For the same compound, the “Population Hoechst High Intensity Objects (%)” value [6] was 8%, the “Population Membrane Permeable-Phenotype (%)” value [6] was 16% and the “Population Mitochondria Different-Phenotype (%)” value [6] was 8%. The “Population Mitotic Cells (%)” value [6] was 0%, the “Population Normal (%)” value [6] was 91% and the “Population Pyknosed Nuclei (%)” value [6] was 0%. The “Population Tubulin-Different-Phenotype (%)” value [6] was 20%, the “Total Cell Count” value [6] was 79 and the “Population Apoptotic (%)” value [7] was 53%. The “Population Fragmented Nuclei (%)” value [7] was 24%, the “Population Healthy Nuclei (%)” value [7] was 15% and the “Population Hoechst High Intensity Objects (%)” value [7] was 21%. The “Population Membrane Permeable-Phenotype (%)” value [7] was 56%, the “Population Mitochondria Different-Phenotype (%)” value [7] was 18% and the “Population Mitotic Cells (%)” value [7] was 46%. The “Population Normal (%)” value [7] was 78%, the “Population Pyknosed Nuclei (%)” value [7] was 60% and the “Population Tubulin-Different-Phenotype (%)” value [7] was 93%. For the same compound, the “Total Cell Count” value [7] was 133, the “Population Apoptotic (%)” value [8] was 100% and the “Population Fragmented Nuclei (%)” value [8] was 12%. For the same compound, the “Population Healthy Nuclei (%)” value [8] was 24%, the “Population Hoechst High Intensity Objects (%)” value [8] was 25% and the “Population Membrane Permeable-Phenotype (%)” value [8] was 94%. For the same compound, the “Population Mitochondria Different-Phenotype (%)” value [8] was 88%, the “Population Mitotic Cells (%)” value [8] was 0% and the “Population Normal (%)” value [8] was 74%. For the same compound, the “Population Pyknosed Nuclei (%)” value [8] was 62%, the “Population Tubulin-Different-Phenotype (%)” value [8] was 88% and the “Total Cell Count” value [8] was 34. The “Population Apoptotic (%)” value [9] was 57%, the “Population Fragmented Nuclei (%)” value [9] was 50% and the “Population Healthy Nuclei (%)” value [9] was 39%. The “Population Hoechst High Intensity Objects (%)” value [9] was 20%, the “Population Membrane Permeable-Phenotype (%)” value [9] was 24% and the “Population Mitochondria Different-Phenotype (%)” value [9] was 1%. For the same compound, the “Population Mitotic Cells (%)” value [9] was 42%, the “Population Normal (%)” value [9] was 79% and the “Population Pyknosed Nuclei (%)” value [9] was 9%. For the same compound, the “Population Tubulin-Different-Phenotype (%)” value [9] was 36%, the “Total Cell Count” value [9] was 184 and the “Population Apoptotic (%)” value [10] was 50%. For the same compound, the “Population Fragmented Nuclei (%)” value [10] was 40%, the “Population Healthy Nuclei (%)” value [10] was 58% and the “Population Hoechst High Intensity Objects (%)” value [10] was 21%. For the same compound, the “Population Membrane Permeable-Phenotype (%)” value [10] was 23%, the “Population Mitochondria Different-Phenotype (%)” value [10] was 0% and the “Population Mitotic Cells (%)” value [10] was 50%. For the same compound, the “Population Normal (%)” value [10] was 78%, the “Population Pyknosed Nuclei (%)” value [10] was 1% and the “Population Tubulin-Different-Phenotype (%)” value [10] was 63%. For the same compound, the “Total Cell Count” value [10] was 220, the “Population Apoptotic (%)” value [11] was 58% and the “Population Fragmented Nuclei (%)” value [11] was 34%. For the same compound, the “Population Healthy Nuclei (%)” value [11] was 25%, the “Population Hoechst High Intensity Objects (%)” value [11] was 34% and the “Population Membrane Permeable-Phenotype (%)” value [11] was 39%. The “Population Mitochondria Different-Phenotype (%)” value [11] was 26%, the “Population Mitotic Cells (%)” value [11] was 41% and the “Population Normal (%)” value [11] was 65%. The “Population Pyknosed Nuclei (%)” value [11] was 40%, the “Population Tubulin-Different-Phenotype (%)” value [11] was 91% and the “Total Cell Count” value [11] was 137. For the same compound, the “Population Apoptotic (%)” value [12] was 80%, the “Population Fragmented Nuclei (%)” value [12] was 37% and the “Population Healthy Nuclei (%)” value [12] was 16%. The “Population Hoechst High Intensity Objects (%)” value [12] was 33%, the “Population Membrane Permeable-Phenotype (%)” value [12] was 77% and the “Population Mitochondria Different-Phenotype (%)” value [12] was 0%. The “Population Mitotic Cells (%)” value [12] was 20%, the “Population Normal (%)” value [12] was 66% and the “Population Pyknosed Nuclei (%)” value [12] was 46%. For the same compound, the “Population Tubulin-Different-Phenotype (%)” value [12] was 100% and the “Total Cell Count” value [12] was 81.
